Compound activity deposited in PubChem by Sanford-Burnham Center for Chemical Genomics.
HKDC1 inhibitor: blocks human hexokinase HKDC1 activity; Q2TB90; recombinant HKDC1, G6PDH/diaphorase resazurin coupled fluorescence; inhibition, % at 20 µM; 340,000 tested, 0.16% active; AID 493160;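 active means inhibition above about 35% when tested at 20 µM, limit read from the data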
Target sequence (Q2TB90 whole entry, looked up): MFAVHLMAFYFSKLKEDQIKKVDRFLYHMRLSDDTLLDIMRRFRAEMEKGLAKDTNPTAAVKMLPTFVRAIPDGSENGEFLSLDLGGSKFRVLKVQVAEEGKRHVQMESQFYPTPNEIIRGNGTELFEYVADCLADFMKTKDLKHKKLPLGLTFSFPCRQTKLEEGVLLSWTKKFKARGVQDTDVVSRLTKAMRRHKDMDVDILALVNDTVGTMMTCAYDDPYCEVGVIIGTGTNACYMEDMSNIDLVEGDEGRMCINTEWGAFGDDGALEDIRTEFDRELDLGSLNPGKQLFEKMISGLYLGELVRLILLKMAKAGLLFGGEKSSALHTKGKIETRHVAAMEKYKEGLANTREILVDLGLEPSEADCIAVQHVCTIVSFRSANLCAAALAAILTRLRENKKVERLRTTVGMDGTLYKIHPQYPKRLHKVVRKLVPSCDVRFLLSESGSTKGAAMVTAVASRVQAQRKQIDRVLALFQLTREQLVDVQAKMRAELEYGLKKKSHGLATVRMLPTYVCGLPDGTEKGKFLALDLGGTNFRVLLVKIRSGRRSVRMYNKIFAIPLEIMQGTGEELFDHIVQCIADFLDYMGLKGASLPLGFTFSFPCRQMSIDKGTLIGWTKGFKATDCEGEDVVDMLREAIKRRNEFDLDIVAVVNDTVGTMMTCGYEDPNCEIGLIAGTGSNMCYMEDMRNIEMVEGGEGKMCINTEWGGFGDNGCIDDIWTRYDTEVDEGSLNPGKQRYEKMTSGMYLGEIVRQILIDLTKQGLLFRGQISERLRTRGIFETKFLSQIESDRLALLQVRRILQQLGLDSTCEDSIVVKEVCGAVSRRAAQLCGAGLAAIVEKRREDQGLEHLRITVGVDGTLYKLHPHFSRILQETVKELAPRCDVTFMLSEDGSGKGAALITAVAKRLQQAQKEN
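System: Recombinant HKDC1 hexokinase | Amount: HKDC1 at 5 µg/mL | Reagent: Glucose with 1 mM ATP | Doses: Single 20 µM dose | Incubation: Reaction time 90 min, room temperature, protected from light | Signal: Coupled resazurin fluorescence, excitation 525 nm, emission 613 nm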
PfGluPho inh: PfG6PD (Plasmodium falciparum) enzyme inhibition; PfGluPho enzyme, NADPH resazurin-diaphorase fluorescence; inhibition, % at 20 µM; 350,000 tested, 0.78% active;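 active means inhibition reaching at least a set limit at 20 µM in the primary screen, cut at about 59% in these data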
Diaph inh CS: diaphorase inhibition or chemical oxidation counter-screen. diaphorase resazurin-to-resorufin fluorescence, NADH, 16 min; bacterial (C. kluyveri) enzyme, not human. inhibition, % at 20 µM. 190,000 tested, 0.69% active;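 active means primary screen inhibition at 20 µM above a set limit, cut at about 50% in these data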
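System: Diaphorase enzyme from Clostridium kluyveri | Amount: Enzyme working solution with 0.14 U/mL diaphorase | Benchmarks: No-NADH positive control and DMSO neutral control | Signal: Fluorescence of resorufin formed from resazurin, Ex 544/Em 590 nm | Schedule: 16-min room-temperature incubation before reading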
Diaph act CS: activates diaphorase or chemically reduces, flagging diaphorase assay artifacts; AID 1229; 190,000 tested, 0.005% active; activation factor at 20 µM; Diaphorase/resazurin coupled assay, resorufin fluorescence, 16 min; stronger effect = higher value; 1 = vehicle wells, 0 = NADH-free wells;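 active means diaphorase activity raised at least twofold by the compound at 20 µM; inactive means activation factor below 2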
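Assay system: Purified diaphorase enzyme from Clostridium kluyveri | Amount: Enzyme 0.07 U/mL final | Dosing: Compound 20 µM once, DMSO 1% | Timing: 16 min reaction at room temperature | Detection: Fluorescence, excitation 544 nm and emission 590 nm | Evaluation: Higher resorufin formation from activation or reduction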
G6PDH counter: counter-screen for G6PDH assay hits: L. mesenteroides G6PDH inhibition | Purified L. mesenteroides G6PDH, diaphorase/resazurin coupled fluorescence, 45 min | inhibition, % at 5 µM | 200,000 tested, 0.12% active; in the data active means inhibition above about 50%
Each line names hits and unclear results; the compound was inactive in the other large screens. In the library only some 1.2% were active in any assay of this set; here they are far more common.

CN(CC(=O)Nc1ccc(F)c(F)c1F)C(=O)C1COc2ccccc2O1 (stereo unspecified)	none (no result: Diaph inh CS, Diaph act CS, G6PDH counter)
O=c1[nH]c2ccccc2c2ccccc12	none
COc1cc(/C=N/O)cc(Br)c1OC	none
O=C(/C=C/c1ccccc1)NC(=S)NNC(=O)c1cccnc1	Diaph inh CS 81
COc1ccc(CCN=C(NS(=O)(=O)c2ccc(Cl)cc2)c2ccccc2)cc1	Diaph inh CS 51.8
CC(Sc1nc2cc(Cl)ccc2s1)C(=O)Nc1cccc(S(=O)(=O)N2CCOCC2)c1 (stereo unspecified)	Diaph inh CS 66.3
O=C(NC1CCCCC1)C(c1ccc(O)c(O)c1)N(C(=O)Cn1nnc2ccccc21)c1cccc(O)c1 (stereo unspecified)	Diaph inh CS 56.1
Cc1ccc(N2CC(C(=O)Nc3nc4ccc(S(C)(=O)=O)cc4s3)CC2=O)cc1 (stereo unspecified)	none (no result: Diaph inh CS, Diaph act CS, G6PDH counter)
NC(=O)C1=C[C@H](c2ccc(C(F)(F)F)cc2)C[C@H](OCc2ccc(CO)cc2)O1	none
O=C(NC1CCCCC1)C(c1cccnc1)N(C(=O)c1csnn1)c1ccccc1F (stereo unspecified)	none (no result: Diaph inh CS, Diaph act CS, G6PDH counter)
CC(C)CC(C(=O)Nc1oc(-c2ccco2)c(-c2ccco2)c1C#N)N1C(=O)c2ccccc2C1=O (stereo unspecified)	Diaph inh CS 56
Cc1cc(Cl)ccc1OC(C)C(=O)Nc1cccc(S(=O)(=O)N2CCOCC2)c1 (stereo unspecified)	none (no result: HKDC1 inhibitor, Diaph inh CS, Diaph act CS, G6PDH counter)
COc1ccc(-c2cc(=O)c(C(=O)c3ccc(C)cc3)n[nH]2)cc1	none
CCOC(=O)c1c2ccc(OCC(=O)N/N=C/c3ccc(C)cc3)cc2n2ccccc12	Diaph inh CS 60.9
O=C(CCNC(=O)C1CCN(S(=O)(=O)c2ccc(F)cc2)CC1)NCc1cccc(Cl)c1	none (no result: Diaph inh CS, Diaph act CS, G6PDH counter)
CCN1c2ccccc2N(C)C1(C)c1ccccc1 (stereo unspecified)	PfGluPho inh 67, Diaph inh CS 59
O=c1cc2[nH]c3ccccc3c(=O)n2nc1-c1ccccc1	Diaph inh CS 66
CCc1ccc2c(c1)c(N=NC1=NC(=O)CS1)c(O)n2CC	Diaph inh CS 79
Cc1ccc2sc(NNC(=O)c3cc(=O)c4ccccc4o3)nc2c1C	Diaph inh CS 57.6
Cc1ccc(SC(C)C(=O)Nc2ccc(S(=O)(=O)N3CCOCC3)cc2)cc1 (stereo unspecified)	Diaph inh CS 52.7
Cc1ccc(S(=O)(=O)Nc2ccc(O)c3ncccc23)cc1	Diaph inh CS 57.4, G6PDH counter 50.2
Cc1c([N+](=O)[O-])cc(N2C(=O)C=CC2=O)cc1[N+](=O)[O-]	PfGluPho inh 101.4 (no result: Diaph inh CS, Diaph act CS, G6PDH counter)
O=c1[nH]c2ccccc2c2cn(-c3ccccc3)nc12	PfGluPho inh 64 (no result: Diaph inh CS, Diaph act CS, G6PDH counter)
CCOC(=O)C1=C(Nc2ccccc2)CC(C)(O)C(C(=O)OCC)C1c1ccc(Cl)cc1 (stereo unspecified)	none
Cc1ccc2cc(C)c(Sc3nnnn3-c3ccccc3)nc2c1	none
NS(=O)(=O)c1ccc(N2CCN(CCOc3ccc(Cl)cc3)CC2)nc1	none (no result: Diaph inh CS, Diaph act CS, G6PDH counter)
Cc1ccc2cc(C(c3nnnn3C(C)(C)C)N3CCCCCC3)c(=O)[nH]c2c1 (stereo unspecified)	Diaph inh CS 52
O=S(=O)(Nc1cc(C(F)(F)F)ccc1N1CCOCC1)c1ccccc1	none (no result: Diaph inh CS, Diaph act CS, G6PDH counter)
O=C(/C=C/c1cccc(Cl)c1)c1ccc([N+](=O)[O-])o1	HKDC1 inhibitor 60.5, PfGluPho inh 97.0 (no result: Diaph inh CS, Diaph act CS, G6PDH counter)
Cc1ccnc2nc(C(=O)OCC(=O)N3CC(C)CC(C)C3)nn12 (stereo unspecified)	none (no result: Diaph inh CS, Diaph act CS, G6PDH counter)
C[C@@H]1O[C@@H](Oc2c(-c3cc(O)c(O)c(O)c3)oc3cc(O)cc(O)c3c2=O)[C@H](O)[C@H](O)[C@H]1O	Diaph inh CS 70.9
O=[N+]([O-])c1cc([N+](=O)[O-])c2cccnc2c1Oc1ccccc1O	Diaph inh CS 60
CCN(CC)CCCNC(=S)N(Cc1cccnc1)Cc1cc2cc(C)ccc2[nH]c1=O	none (no result: Diaph inh CS, Diaph act CS, G6PDH counter)
O=C(Nc1ccccc1)c1cc2ccccc2c(=O)s1	none
CC(C)(C)c1cc(CN(CCO)CCO)cc(C(C)(C)C)c1O	Diaph inh CS 70
CCOc1ccc(NC(=O)CC2Nc3ccccc3NC2=O)cc1 (stereo unspecified)	none
O=C1/C(=C/C=C/c2ccco2)SC(=S)N1c1ccc(O)cc1	none (no result: Diaph inh CS, Diaph act CS, G6PDH counter)
CCSC1=N/C(=C\c2ccc(-c3ccccc3[N+](=O)[O-])o2)C(=O)S1	Diaph inh CS 62.7
S=c1nccc(-c2cccs2)[nH]1	Diaph inh CS 54
O=C(CN1C(=O)CC(c2ccccc2)S(=O)(=O)c2ccccc21)N1CCCC1 (stereo unspecified)	none
CC(C)C(=O)N(c1cc2sc(=O)oc2c2ccccc12)S(=O)(=O)c1cccs1	HKDC1 inhibitor 45.0, PfGluPho inh 74.5, Diaph inh CS 60.8
O=C(CCn1c(=O)oc2ccccc21)N(Cc1ccccc1)c1ccccc1	Diaph inh CS 69
CCOC(=O)c1nn(-c2ccccc2C)c(=O)cc1OCC(=O)Nc1cccc(OC)c1	none (no result: Diaph inh CS, Diaph act CS, G6PDH counter)
COc1ccccc1C(=O)NCCC(=O)N1CCCC(C(F)(F)F)C1 (stereo unspecified)	none (no result: Diaph inh CS, Diaph act CS, G6PDH counter)
CC(C)N=c1scc(-c2ccco2)n1/N=C/c1ccc(O)c(O)c1	Diaph inh CS 59.2
Cc1cc(C)cc(N2C(=O)C=CC2=O)c1	PfGluPho inh 85.7 (no result: Diaph inh CS, Diaph act CS, G6PDH counter)
CC1CCN(Cc2nnc(-c3cccc(Br)c3)o2)CC1	none (no result: Diaph inh CS, Diaph act CS, G6PDH counter)
NC(=N\N=CCc1ccccc1)/C(N)=N/N=CCc1ccccc1	none (no result: Diaph inh CS, Diaph act CS, G6PDH counter)
O=c1c(OC2OC(CO)C(O)C(O)C2O)c(-c2ccc(O)c(O)c2)oc2cc(O)cc(O)c12 (stereo unspecified)	Diaph inh CS 61.7
Cc1[nH]n(-c2ccccc2)c(=S)c1C=Nc1ccc([N+](=O)[O-])cc1	PfGluPho inh 98
C#CCNC(=O)C1=C[C@@H](c2ccccc2)C[C@@H](OCc2ccc(CO)cc2)O1	Diaph inh CS 56.5
CN=c1scc(-c2cccs2)n1/N=C/c1ccc(O)c(O)c1O	Diaph inh CS 68.5
O=C1OC(Nc2ccc3ncccc3c2)c2ccccc21 (stereo unspecified)	Diaph inh CS 56
Cc1ccc(NC(=O)Cc2c(O)c3ccccc3[nH]c2=O)c(C)c1	none (no result: Diaph inh CS, Diaph act CS, G6PDH counter)
COc1ccc(/C=C/C(=O)NC(=S)NNC(=O)c2cccnc2)cc1OC	Diaph inh CS 82
CCN(CC)CCN(C(=O)c1cc2c(ccc3ccccc32)oc1=O)c1nc2cc3c(cc2s1)OCCO3	none (no result: Diaph inh CS, Diaph act CS, G6PDH counter)
O=[N+]([O-])c1cc(Cl)c(O)c2ncccc12	G6PDH counter 59
Cn1nc(C(=O)NNC(=O)CCc2ccccc2Cl)c2ccccc2c1=O	none (no result: Diaph inh CS, Diaph act CS, G6PDH counter)
On1ccccc1=S	PfGluPho inh 75 (no result: Diaph inh CS, Diaph act CS, G6PDH counter)
N#CC(c1nc2ccccc2nc1N1CCCC1)S(=O)(=O)c1ccccc1 (stereo unspecified)	Diaph inh CS 53
O=C(N/N=C/c1cc2c3c(c1O)CCCN3CCC2)c1ccccc1O	Diaph inh CS 62.7
CN1CCN(c2nc3ccccc3nc2C(C#N)S(=O)(=O)c2ccccc2)CC1 (stereo unspecified)	none (no result: Diaph inh CS, Diaph act CS, G6PDH counter)
CC(=O)c1ccc(NC(=O)CC2Nc3cccc4cccc(c34)NC2=O)cc1 (stereo unspecified)	Diaph inh CS 84
